From ChEMBL document CHEMBL1148220, “Antineoplastic agents. 529. Isolation and structure of nootkastatins 1 and 2 from the Alaskan yellow cedar Chamaecyparis nootkatensis” (2004)
Calls of active or inactive are those of the source.

Legend:
Cryptococcus neoformans [1] = assay: Antimicrobial activity against Cryptococcus neoformans ATCC 90122 after 24 hrs by broth microdilution assay in presence of 25% human serum; assay type: functional; conditions: ATCC 90112, 24 h, in the assay text read “ATCC 90112” for “ATCC 90122”
Method in brief: (§1)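 For yeasts, NCCLS broth microdilution was run in medium supplemented with 25% heat-inactivated, filter-sterilized normal human serum. Compounds were reconstituted in sterile DMSO and diluted in medium just before the assay. MIC was the lowest concentration giving optically clear wells.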

Candida albicans [2] = assay: Antimicrobial activity against Candida albicans ATCC 90028 after 48 hrs by broth microdilution assay in presence of 25% human serum; assay type: functional; conditions: ATCC 90028, 48 h; method in brief: as §1
Staphylococcus aureus [3] = assay: Antimicrobial activity against Staphylococcus aureus ATCC 29213 after 24 hrs by broth microdilution assay in presence of 25% human serum; assay type: functional; conditions: ATCC 29213, 24 h
Method in brief: (§2)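 Bacteria were tested by NCCLS broth microdilution in medium containing 25% heat-inactivated, filter-sterilized normal human serum. Compounds were dissolved in sterile DMSO and diluted in medium immediately before use. MIC was the lowest concentration with no visible growth (optically clear). Assays were repeated on separate days.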

Streptococcus pneumoniae [4] = assay: Antimicrobial activity against Streptococcus pneumoniae ATCC 6303 after 24 hrs by broth microdilution assay in presence of 25% human serum; assay type: functional; conditions: ATCC 6303, 24 h; method in brief: as §2
Enterococcus faecalis [5] = assay: Antimicrobial activity against Enterococcus faecalis ATCC 29212 after 24 hrs by broth microdilution assay in presence of 25% human serum; assay type: functional; conditions: ATCC 29212, 24 h; method in brief: as §2
Micrococcus luteus [6] = assay: Antimicrobial activity against Micrococcus luteus Presque Isle 456 after 24 hrs by broth microdilution assay in presence of 25% human serum; assay type: functional; method in brief: as §2
Escherichia coli [7] = assay: Antimicrobial activity against Escherichia coli ATCC 25922 after 24 hrs by broth microdilution assay in presence of 25% human serum; assay type: functional; conditions: ATCC 25922, 24 h; method in brief: as §2
Enterobacter cloacae [8] = assay: Antimicrobial activity against Enterobacter cloacae ATCC 13047 after 24 hrs by broth microdilution assay in presence of 25% human serum; assay type: functional; conditions: ATCC 13047, 24 h; method in brief: as §2
[9] = system: Stenotrophomonas maltophilia; assay: Antimicrobial activity against Stenotrophomonas maltophilia ATCC 13637 after 24 hrs by broth microdilution assay in presence of 25% human serum; assay type: functional; conditions: ATCC 13637, 24 h; method in brief: as §2
Neisseria gonorrhoeae [10] = assay: Antimicrobial activity against Neisseria gonorrhoeae ATCC 49226 after 24 hrs by broth microdilution assay in presence of 25% human serum; assay type: functional; conditions: ATCC 49226, 24 h; method in brief: as §2
Cryptococcus neoformans [11] = assay: Antimicrobial activity against fluconazole-resistant Cryptococcus neoformans after 48 hrs by broth microdilution assay in presence of 25% human serum; assay type: functional
Nakaseomyces glabratus [12] = assay: Antimicrobial activity against Candida glabrata after 48 hrs by broth microdilution assay in presence of 25% human serum; assay type: functional; method in brief: as §1
Staphylococcus aureus [13] = assay: Antimicrobial activity against methicillin-resistant Staphylococcus aureus after 24 hrs by broth microdilution assay in presence of 25% human serum; assay type: functional
Method in brief: as §2, with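 “Bacterial” for “Bacteria were tested by”, “microdilution run” for “microdilution”, “with” for “containing”, “taken up” for “dissolved”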

[14] = system: Staphylococcus epidermidis; assay: Antimicrobial activity against Staphylococcus epidermidis ATCC 49461 after 24 hrs by broth microdilution assay in presence of 25% human serum; assay type: functional; conditions: ATCC 49461, 24 h; method in brief: as §2
Streptococcus pneumoniae [15] = assay: Antimicrobial activity against penicillin-resistant Streptococcus pneumoniae after 24 hrs by broth microdilution assay in presence of 25% human serum; assay type: functional
Method in brief: as §2, with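 “Bacterial” for “Bacteria were tested by”, “microdilution run” for “microdilution”, “with” for “containing”, “taken up” for “dissolved”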

Streptococcus pyogenes [16] = assay: Antimicrobial activity against penicillin-resistant Streptococcus pyogenes after 24 hrs by broth microdilution assay in presence of 25% human serum; assay type: functional
Method in brief: as §2, with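 “Bacterial” for “Bacteria were tested by”, “microdilution run” for “microdilution”, “with” for “containing”, “taken up” for “dissolved”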

Enterococcus faecium [17] = assay: Antimicrobial activity against vancomycin-resistant Enterococcus faecium after 24 hrs by broth microdilution assay in presence of 25% human serum; assay type: functional
Method in brief: as §2, with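 “Bacterial” for “Bacteria were tested by”, “microdilution run” for “microdilution”, “with” for “containing”, “taken up” for “dissolved”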

Rhodococcus sp. [18] = assay: Antimicrobial activity against Rhodococcus sp. after 24 hrs by broth microdilution assay in presence of 25% human serum; assay type: functional; conditions: Rhodococcus sp. (in: high G+C Gram-positive bacteria); method in brief: as §2
MCF7 = assay: Cytotoxicity against human MCF7 cells after 48 hrs by SRB assay; assay type: functional; conditions: MCF7, 48 h
P388 = assay: Cytotoxicity against mouse P388 cells; assay type: functional; conditions: read-out: ED50 (the source's name)
BXPC-3 = assay: Cytotoxicity against human BxPC3 cells after 48 hrs by SRB assay; assay type: functional; conditions: BXPC-3, 48 h
SF-268 = assay: Cytotoxicity against human SF268 cells after 48 hrs by SRB assay; assay type: functional; conditions: SF-268, 48 h
NCI-H460 = assay: Cytotoxicity against human NCI-H460 cells after 48 hrs by SRB assay; assay type: functional; conditions: NCI-H460, 48 h
KM-20L2 = assay: Cytotoxicity against human KM20L2 cells after 48 hrs by SRB assay; assay type: functional; conditions: KM-20L2, 48 h
DU-145 = assay: Cytotoxicity against human DU145 cells after 48 hrs by SRB assay; assay type: functional; conditions: DU-145, 48 h
Cryptococcus neoformans [19] = assay: Antimicrobial activity against Cryptococcus neoformans ATCC 90122 after 24 hrs by broth microdilution assay; assay type: functional; conditions: ATCC 90112, 24 h, in the assay text read “ATCC 90112” for “ATCC 90122”
Method in brief: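 Yeasts were tested by NCCLS broth microdilution. Compounds were dissolved in a small volume of sterile DMSO and diluted in the appropriate medium immediately before testing. MIC was the lowest concentration inhibiting all visible growth (optically clear). Assays were repeated on separate days.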

Candida albicans [20] = assay: Antimicrobial activity against Candida albicans ATCC 90028 at 64 ug/mL after 48 hrs by broth microdilution assay; assay type: functional, organism-based
Staphylococcus aureus [21] = assay: Antimicrobial activity against Staphylococcus aureus ATCC 29213 after 24 hrs by broth microdilution assay; assay type: functional; conditions: ATCC 29213, 24 h
Method in brief: (§3)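 Bacterial MICs were determined by NCCLS broth microdilution. Compounds were dissolved in a small volume of sterile DMSO and diluted in the appropriate medium just before testing. MIC was the lowest concentration giving no visible growth (optically clear). Assays were repeated on separate days.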

Streptococcus pneumoniae [22] = assay: Antimicrobial activity against Streptococcus pneumoniae ATCC 6303 after 24 hrs by broth microdilution assay; assay type: functional; conditions: ATCC 6303, 24 h; method in brief: as §3
Enterococcus faecalis [23] = assay: Antimicrobial activity against Enterococcus faecalis ATCC 29212 after 24 hrs by broth microdilution assay; assay type: functional; conditions: ATCC 29212, 24 h; method in brief: as §3
Micrococcus luteus [24] = assay: Antimicrobial activity against Micrococcus luteus Presque Isle 456 after 24 hrs by broth microdilution assay; assay type: functional; method in brief: as §3
Escherichia coli [25] = assay: Antimicrobial activity against Escherichia coli ATCC 25922 at 64 ug/mL after 24 hrs by broth microdilution assay; assay type: functional, organism-based
Enterobacter cloacae [26] = assay: Antimicrobial activity against Enterobacter cloacae ATCC 13047 at 64 ug/mL after 24 hrs by broth microdilution assay; assay type: functional, organism-based
[27] = system: Stenotrophomonas maltophilia; assay: Antimicrobial activity against Stenotrophomonas maltophilia ATCC 13637 at 64 ug/mL after 24 hrs by broth microdilution assay; assay type: functional, organism-based
Neisseria gonorrhoeae [28] = assay: Antimicrobial activity against Neisseria gonorrhoeae ATCC 49226 at 64 ug/mL after 24 hrs by broth microdilution assay; assay type: functional; conditions: ATCC 49226, 24 h
Cryptococcus neoformans [29] = assay: Antimicrobial activity against fluconazole-resistant Cryptococcus neoformans after 48 hrs by broth microdilution assay; assay type: functional
Method in brief: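 Yeast broth microdilution following NCCLS. Compounds were dissolved in sterile DMSO and diluted in medium immediately before testing. MIC was the lowest concentration leaving the well optically clear, with no visible growth.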

Nakaseomyces glabratus [30] = assay: Antimicrobial activity against Candida glabrata at 64 ug/mL after 48 hrs by broth microdilution assay; assay type: functional, organism-based
Staphylococcus aureus [31] = assay: Antimicrobial activity against methicillin-resistant Staphylococcus aureus after 24 hrs by broth microdilution assay; assay type: functional
Method in brief: (§4)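 NCCLS broth microdilution for bacteria. Compounds were dissolved in a small volume of sterile DMSO and diluted in medium just before testing. MIC was the lowest concentration giving no visible growth (optically clear). Assays were repeated on separate days.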

[32] = system: Staphylococcus epidermidis; assay: Antimicrobial activity against Staphylococcus epidermidis ATCC 49461 after 24 hrs by broth microdilution assay; assay type: functional; conditions: ATCC 49461, 24 h; method in brief: as §3
Streptococcus pneumoniae [33] = assay: Antimicrobial activity against penicillin-resistant Streptococcus pneumoniae after 24 hrs by broth microdilution assay; assay type: functional; method in brief: as §4
Streptococcus pyogenes [34] = assay: Antimicrobial activity against penicillin-resistant Streptococcus pyogenes after 24 hrs by broth microdilution assay; assay type: functional; method in brief: as §4
Enterococcus faecium [35] = assay: Antimicrobial activity against vancomycin-resistant Enterococcus faecium after 24 hrs by broth microdilution assay; assay type: functional; method in brief: as §4
Rhodococcus sp. [36] = assay: Antimicrobial activity against Rhodococcus sp. after 24 hrs by broth microdilution assay; assay type: functional; conditions: Rhodococcus sp. (in: high G+C Gram-positive bacteria); method in brief: as §3

CC(C)O[C@@H]1C[C@H]2C(C)(C)CCC[C@]2(C)c2ccc(O)c(C(C)C)c2O1 [NOOTKASTATIN 2]
2.4 µg/mL: GI50 (KM-20L2)
> 64 µg/mL: MIC (Cryptococcus neoformans [1]) | MIC (Candida albicans [2]) | MIC (Staphylococcus aureus [3]) | MIC (Streptococcus pneumoniae [4]) | MIC (Enterococcus faecalis [5]) | MIC (Micrococcus luteus [6]) | MIC (Escherichia coli [7]) | MIC (Enterobacter cloacae [8]) | MIC [9] | MIC (Neisseria gonorrhoeae [10]) | MIC (Cryptococcus neoformans [11]) | MIC (Nakaseomyces glabratus [12]) | MIC (Staphylococcus aureus [13]) | MIC [14] | MIC (Streptococcus pneumoniae [15]) | MIC (Streptococcus pyogenes [16]) | MIC (Enterococcus faecium [17]) | MIC (Rhodococcus sp. [18])
1.8 µg/mL: GI50 (BXPC-3)
32 µg/mL: MBC (Enterococcus faecalis [23])
2.3 µg/mL: GI50 (MCF7)
8 µg/mL: MBC (Staphylococcus aureus [21])
2 µg/mL: GI50 (SF-268) | GI50 (NCI-H460) | MIC (Enterococcus faecalis [23]) | MBC (Neisseria gonorrhoeae [28]) | MIC (Neisseria gonorrhoeae [28])
4 µg/mL: MIC (Staphylococcus aureus [21])
5.8 µg/mL: EC50 (P388)
16 µg/mL: MBC (Micrococcus luteus [24])
2.2 µg/mL: GI50 (DU-145)
inactive: Activity (Candida albicans [20]) | Activity (Escherichia coli [25]) | Activity (Enterobacter cloacae [26]) | Activity [27]
1 µg/mL: MIC (Micrococcus luteus [24])
64 µg/mL: MIC (Cryptococcus neoformans [19]) | MBC (Streptococcus pneumoniae [22]) | MIC (Streptococcus pneumoniae [22])

CO[C@@H]1C[C@H]2C(C)(C)CCC[C@]2(C)c2ccc(O)c(C(C)C)c21
inactive: Activity (Candida albicans [20]) | Activity (Escherichia coli [25]) | Activity (Enterobacter cloacae [26]) | Activity [27] | Activity (Nakaseomyces glabratus [30])
32 µg/mL: MBC (Streptococcus pyogenes [34])
1.7 µg/mL: GI50 (DU-145)
2 µg/mL: MIC (Micrococcus luteus [24]) | MIC [32] | MIC (Rhodococcus sp. [36])
1.8 µg/mL: GI50 (NCI-H460)
8 µg/mL: MIC (Cryptococcus neoformans [19]) | MIC (Streptococcus pneumoniae [22]) | MBC (Staphylococcus aureus [31]) | MBC (Rhodococcus sp. [36])
1.6 µg/mL: GI50 (KM-20L2)
1.5 µg/mL: GI50 (MCF7) | GI50 (BXPC-3)
> 10 µg/mL: EC50 (P388)
4 µg/mL: MIC (Staphylococcus aureus [21]) | MIC (Enterococcus faecalis [23]) | MIC (Neisseria gonorrhoeae [28]) | MFC (Cryptococcus neoformans [29]) | MIC (Cryptococcus neoformans [29]) | MIC (Staphylococcus aureus [31]) | MBC (Enterococcus faecium [35]) | MIC (Enterococcus faecium [35])
1.9 µg/mL: GI50 (SF-268)
16 µg/mL: MBC [32] | MBC (Streptococcus pneumoniae [33]) | MIC (Streptococcus pneumoniae [33]) | MIC (Streptococcus pyogenes [34])
> 64 µg/mL: MIC (Cryptococcus neoformans [1]) | MIC (Candida albicans [2]) | MIC (Staphylococcus aureus [3]) | MIC (Streptococcus pneumoniae [4]) | MIC (Enterococcus faecalis [5]) | MIC (Micrococcus luteus [6]) | MIC (Escherichia coli [7]) | MIC (Enterobacter cloacae [8]) | MIC [9] | MIC (Neisseria gonorrhoeae [10]) | MIC (Cryptococcus neoformans [11]) | MIC (Nakaseomyces glabratus [12]) | MIC (Staphylococcus aureus [13]) | MIC [14] | MIC (Streptococcus pneumoniae [15]) | MIC (Streptococcus pyogenes [16]) | MIC (Enterococcus faecium [17]) | MIC (Rhodococcus sp. [18])
